MrgX1 antagonist: antagonists of human MrgX1 receptor; Q96LB2; MRGX1-HEK293 calcium flux, Fluo-4, BAM8-22 antagonism; hits give low values; B-score at 10 µM; 1.3% of 310,000 active; AID 588676;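 active means calcium-response B-score plate-corrected more than 3 library SD below zero, starting fluorescence within 5 deviations, no agonist response on first addition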;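 further: peak minus trough fluorescence over baseline after final BAM8-22 challenge near maximal dose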
Target sequence (Q96LB2 whole entry, looked up): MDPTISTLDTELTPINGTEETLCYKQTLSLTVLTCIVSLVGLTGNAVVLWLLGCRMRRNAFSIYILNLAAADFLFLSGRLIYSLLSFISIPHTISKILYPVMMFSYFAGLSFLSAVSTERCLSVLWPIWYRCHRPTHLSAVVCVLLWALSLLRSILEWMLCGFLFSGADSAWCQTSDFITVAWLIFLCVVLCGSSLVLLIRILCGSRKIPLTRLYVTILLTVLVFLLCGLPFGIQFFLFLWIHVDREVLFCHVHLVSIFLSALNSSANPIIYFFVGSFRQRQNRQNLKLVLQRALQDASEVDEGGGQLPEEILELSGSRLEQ
RGS4 act: potentiators or activators of RGS4; HEK293 M3R/inducible RGS4, carbachol calcium flux Fluo4; hits give low values; AID 463111; 0.92% of 310,000 active; B-score at 10 µM;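 active means B-score of the integrated calcium signal more than 4 SD below the library mean, with starting fluorescence not abnormally high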;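 further: negative B-score means reduced calcium response which marks RGS4 activation or potentiation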
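test system = M3R-expressing HEK293 line, RGS4 induced by doxycycline | probe or stimulus = carbachol at ECmax as muscarinic agonist stimulus | timing = dye loading 30 min 37 °C, buffer rest 30 min RT | signal = calcium dye Fluo4 fluorescence | evaluation = B score from integrated fluorescence ratio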
RGS4 block: human RGS4 inhibition | P49798 | HEK293 M3R/RGS4 inducible, Fluo-4 calcium flux; hits give high values; triggered by carbachol at its EC20 | B-score at 10 µM | 0.45% of 310,000 active;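 active means B-score, a plate-corrected calcium signal, over three deviations above library mean, with baseline fluorescence within five deviations of library mean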;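 further: RGS4 expression induced by doxycycline in cells with stable M3 receptor; B-score is computed from the integrated fluorescence ratio over baseline after carbachol; higher B-score means a larger calcium signal and so more RGS4 inhibition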
Target sequence (P49798 whole entry, looked up): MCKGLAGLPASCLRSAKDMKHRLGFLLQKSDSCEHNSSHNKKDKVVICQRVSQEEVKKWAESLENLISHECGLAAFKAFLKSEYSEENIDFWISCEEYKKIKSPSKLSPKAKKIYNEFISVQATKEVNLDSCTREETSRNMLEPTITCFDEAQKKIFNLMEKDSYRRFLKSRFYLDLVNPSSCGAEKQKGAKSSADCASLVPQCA
MrgX1 ag: human MrgX1 receptor agonism, primary screen. Q96LB2. MrgX1-HEK293 cells, Fluo-4 calcium fluorescence, agonist mode; hits give high values. B-score at 10 µM. 0.44% of 310,000 active. AID 588627;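 active means calcium response B-score plate-corrected fluorescence ratio at least 3 library SD, with starting fluorescence B-score inside 5 SD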
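Test system: HEK293 cells stably expressing human MrgX1 receptor; Input: fifteen thousand cells per well; Dosing: compound delivered in addition one of three; Schedule: overnight seeding, then 1 h dark dye loading; Technique: Fluo-4 NW calcium fluorescence; Measure: B-scored fluorescence response ratio; Controls: positive and negative controls per plate.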
MrgX1 PAM: human MrgX1 positive allosteric modulation, primary screen; Q96LB2; 0.63% of 310,000 active; B-score at 10 µM; MrgX1-HEK293, Fluo-4 calcium flux, FDSS; hits give high values;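 active means plate-corrected calcium response at least 3 library SD above typical, normal starting fluorescence, not activating the receptor alone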;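 further: compound read alongside a low EC10 to EC30 dose of BAM8-22 agonist; peak minus trough fluorescence over baseline measured at the second addition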
MrgX1 allo conf: reconfirmed allosteric activator of human MrgX1 receptor | shares compounds with MrgX1 PAM | MrgX1-HEK293, Fluo-4 calcium fluorescence, FDSS | activation (ratio percentage), % at 10 µM | 13% of 1,200 active;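 active means ratio at least 3 SD above the weak peptide control, stable starting fluorescence, no direct agonism earlier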;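 further: compound followed by low BAM8-22 agonist challenge near EC20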
HEK293 Ca flux: MrgX1 antagonist counter-screen hit in parental HEK293 cells; Fluo-4 calcium fluorescence, FDSS; shares compounds with MrgX1 antagonist; 2% of 4,000 active; AID 624111; fluorescence ratio F(max-min)/F0 at 10 µM;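 active means duplicate-averaged calcium fluorescence ratio at least three times the standard deviation of buffer wells, a nonspecific response in parental cells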
HEK293 Ca counter: activity in parental HEK293 cells without MrgX1; shares compounds with MrgX1 antagonist; parental HEK293 calcium flux, Fluo-4 fluorescence ratio; hits give high values; fluorescence ratio F(max-min)/F0 at 10 µM; 0.4% of 4,000 active; AID 624114;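 active means calcium fluorescence ratio, averaged over duplicates, at least 3 SD of the buffer-well ratio, meaning a nonspecific response in receptor-free cells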;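 further: untransfected parental HEK293 lacking MrgX1 used as counterscreen for MrgX1 allosteric activators; fluorescence change taken during the second addition on a kinetic imager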
HEK293 Ca cntr2: counter-screen for MrgX1 activators: effect in parental HEK293 cells; 8.7% of 4,000 active; fluorescence ratio F(max-min)/F0 at 10 µM; Fluo-4 calcium fluorescence (FDSS); hits give high values; shares compounds with MrgX1 antagonist;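 active means calcium fluorescence ratio at least three times the spread of buffer wells, meaning a non-specific response in parental cells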
Starred values were filed as active, the others as inactive. Sampled rows, rich in hits. Any-hit rate of the full collection: about 3.5%.

How did Cc1cccn2c(CN3CCCC(c4ccccc4)C3)c(C(=O)N3CCOCC3)nc12 (stereo not given) do in these assays?
MrgX1 antagonist: inactive; RGS4 act: inactive; RGS4 block: inactive; MrgX1 ag: inactive; MrgX1 PAM: inactive

Results for COc1ccccc1/C=C/C=N/n1c(-c2ccccn2)n[nH]c1=S ?
MrgX1 antagonist: inactive; RGS4 act: inactive; RGS4 block: inactive; MrgX1 ag: inactive; MrgX1 PAM: inactive

How did Cc1cc(-c2csc(NC(=O)c3ccc(=O)[nH]c3)n2)c(C)n1Cc1ccccc1 do in these assays?
MrgX1 antagonist: inactive; RGS4 act: inactive; RGS4 block: inactive; MrgX1 ag: inactive; MrgX1 PAM: inactive

How did Cc1ccc(NC(=O)c2ccccc2O)cc1 do in these assays?
MrgX1 antagonist: inactive; RGS4 act: inactive; RGS4 block: inactive; MrgX1 ag: inactive; MrgX1 PAM: 11*; MrgX1 allo conf: inactive; HEK293 Ca flux: inactive; HEK293 Ca counter: inactive; HEK293 Ca cntr2: inactive

How did O=C(O)c1ccc(N=NN2CCCCCC2)cc1 do in these assays?
MrgX1 antagonist: inactive; RGS4 act: inactive; RGS4 block: inactive; MrgX1 ag: inactive; MrgX1 PAM: inactive

Results for O=C(c1ccccc1F)N1CCN(C(=O)C2CC2)CC1 ?
MrgX1 antagonist: inactive; RGS4 act: inactive; RGS4 block: inactive; MrgX1 ag: inactive; MrgX1 PAM: inactive

Results for Cc1cc(-c2cccs2)n[nH]1 ?
MrgX1 antagonist: inactive; RGS4 act: inactive; RGS4 block: inactive; MrgX1 ag: inactive; MrgX1 PAM: inactive

How did CCC(C)NCCOc1ccccc1C (stereo not given) do in these assays?
MrgX1 antagonist: inactive; RGS4 act: inactive; RGS4 block: inactive; MrgX1 ag: inactive; MrgX1 PAM: 13*; MrgX1 allo conf: inactive; HEK293 Ca flux: inactive; HEK293 Ca counter: inactive; HEK293 Ca cntr2: inactive

What do the screens show for `NC(=O)c1c(NC(=O)c2cccs2)sc2c1CCCCCC2`?
MrgX1 antagonist: inactive; RGS4 act: inactive; RGS4 block: inactive; MrgX1 ag: inactive; MrgX1 PAM: 8.5*; MrgX1 allo conf: inactive; HEK293 Ca flux: inactive; HEK293 Ca counter: inactive; HEK293 Ca cntr2: inactive

Results for CCOC(=O)c1sc(NS(=O)(=O)c2ccccc2Cl)nc1C ?
MrgX1 antagonist: inactive; RGS4 act: inactive; RGS4 block: inactive; MrgX1 ag: inactive; MrgX1 PAM: 12*; MrgX1 allo conf: inactive; HEK293 Ca flux: inactive; HEK293 Ca counter: inactive; HEK293 Ca cntr2: inactive

Results for O=C(Nc1ccon1)Nc1cc(Cl)ccc1Cl ?
MrgX1 antagonist: inactive; RGS4 act: inactive; RGS4 block: inactive; MrgX1 ag: inactive; MrgX1 PAM: inactive

How did COc1ccccc1CN1C(=O)c2ccccc2C1C(=O)NC1CCC(C)CC1 (stereo not given) do in these assays?
MrgX1 antagonist: inactive; RGS4 act: inactive; RGS4 block: inactive; MrgX1 ag: inactive; MrgX1 PAM: 9.8*; MrgX1 allo conf: inactive; HEK293 Ca flux: inactive; HEK293 Ca counter: inactive; HEK293 Ca cntr2: inactive

What do the screens show for `COc1ccc(C2C=C(C)Nc3ncnn32)cc1` (stereo not given)?
MrgX1 antagonist: inactive; RGS4 act: inactive; RGS4 block: inactive; MrgX1 ag: inactive; MrgX1 PAM: inactive

Results for Cc1cccc(NS(=O)(=O)c2c(C)nc3scc(C)n3c2=O)c1 ?
MrgX1 antagonist: inactive; RGS4 act: inactive; RGS4 block: inactive; MrgX1 ag: inactive; MrgX1 PAM: 21*; MrgX1 allo conf: inactive; HEK293 Ca flux: inactive; HEK293 Ca counter: inactive; HEK293 Ca cntr2: inactive

How did COc1ccc(CCNS(=O)(=O)c2ccc3c(c2)NC(=O)CO3)cc1OC do in these assays?
MrgX1 antagonist: inactive; RGS4 act: inactive; RGS4 block: inactive; MrgX1 ag: inactive; MrgX1 PAM: 33*; MrgX1 allo conf: inactive; HEK293 Ca flux: inactive; HEK293 Ca counter: inactive; HEK293 Ca cntr2: inactive

Results for O=C(NCC1CCCO1)c1cccc(NS(=O)(=O)c2ccc(Br)cc2)c1 (stereo not given) ?
MrgX1 antagonist: inactive; RGS4 act: inactive; RGS4 block: inactive; MrgX1 ag: inactive; MrgX1 PAM: inactive

Results for Cc1ccc(Nc2nc(-c3cccnc3)cs2)cc1C ?
MrgX1 antagonist: inactive; RGS4 act: inactive; RGS4 block: inactive; MrgX1 ag: inactive; MrgX1 PAM: 6.5*; MrgX1 allo conf: inactive; HEK293 Ca flux: inactive; HEK293 Ca counter: inactive; HEK293 Ca cntr2: inactive

What do the screens show for `CC1CCC2(CC1)C(Nc1cccc(Cl)c1)=NC(=S)N2CC#N` (stereo not given)?
MrgX1 antagonist: inactive; RGS4 act: inactive; RGS4 block: inactive; MrgX1 ag: inactive; MrgX1 PAM: 8.3*; MrgX1 allo conf: inactive; HEK293 Ca flux: inactive; HEK293 Ca counter: inactive; HEK293 Ca cntr2: inactive

Results for Cc1ccc2oc(C(=O)N3CCCCCC3)c(C)c2c1 ?
MrgX1 antagonist: inactive; RGS4 act: inactive; RGS4 block: inactive; MrgX1 ag: inactive; MrgX1 PAM: 6.5*; MrgX1 allo conf: inactive; HEK293 Ca flux: inactive; HEK293 Ca counter: inactive; HEK293 Ca cntr2: inactive

Results for C=CCOC(=O)C1=C(C)NC(=S)NC1c1cccs1 (stereo not given) ?
MrgX1 antagonist: inactive; RGS4 act: inactive; RGS4 block: inactive; MrgX1 ag: inactive; MrgX1 PAM: inactive

How did O=C(NCC(=O)N1CCN(c2ccccc2O)CC1)c1cccs1 do in these assays?
MrgX1 antagonist: inactive; RGS4 act: inactive; RGS4 block: inactive; MrgX1 ag: inactive; MrgX1 PAM: inactive

What do the screens show for `Cc1noc(NS(=O)(=O)c2ccc(NC(=O)c3nn(-c4ccc(F)cc4)ccc3=O)cc2)c1C`?
MrgX1 antagonist: inactive; RGS4 act: inactive; RGS4 block: inactive; MrgX1 ag: inactive; MrgX1 PAM: inactive

From PubChem BioAssay
